ChEMBL document CHEMBL1149899 (J Med Chem, 2008)
In brackets after ≈: the same amount, converted by molar mass.

How the values were obtained:
[1] = Inhibition of ATPase activity of yeast Hsp90; parameters: species or system Saccharomyces cerevisiae
[2] = Antitumor activity against human BXF 1218L cells; type: functional, cell-based
How it was run: (§1)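 Panel of 38 human solid-tumour cell lines, each tested in a monolayer proliferation assay. Growth inhibition was expressed as IC50 and IC70 values. Testing was run at Oncotest.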

[3] = Antitumor activity against human BXF T24 cells; type: functional, cell-based; details: T-24; how it was run: as §1
[4] = Antitumor activity against human CNXF 498NL cells; type: functional, cell-based; how it was run: as §1
[5] = system: SF-268; experiment: Antitumor activity against human CNXF SF268 cells; type: functional, cell-based; how it was run: as §1
[6] = Antitumor activity against human CXF HCT116 cells; type: functional, cell-based; details: HCT-116; how it was run: as §1
[7] = Antitumor activity against human CXF HT29 cells; type: functional, cell-based; details: HT-29; how it was run: as §1
[8] = system: SW-620; experiment: Antitumor activity against human CXF SW620 cells; type: functional, cell-based; how it was run: as §1
[9] = Antitumor activity against human GXF 251L cells; type: functional, cell-based; how it was run: as §1
[10] = Antitumor activity against human HNXF 536L cells; type: functional, cell-based; how it was run: as §1
[11] = Antitumor activity against human OVXF 1619L cells; type: functional, cell-based; how it was run: as §1
[12] = Antitumor activity against human LXF 1121L cells; type: functional, cell-based; how it was run: as §1
[13] = Antitumor activity against human LXF 289L cells; type: functional, cell-based; how it was run: as §1
[14] = Antitumor activity against human LXF 526L cells; type: functional, cell-based; how it was run: as §1
[15] = Antitumor activity against human LXF 529L cells; type: functional, cell-based; how it was run: as §1
[16] = Antitumor activity against human LXF 629L cells; type: functional, cell-based; how it was run: as §1
[17] = Antitumor activity against human LXF H640 cells; type: functional, cell-based; how it was run: as §1
[18] = Antitumor activity against human MAXF 401NL cells; type: functional, cell-based; how it was run: as §1
[19] = system: MCF7; experiment: Antitumor activity against human MAXF MCF7 cells; type: functional, cell-based; how it was run: as §1
[20] = Antitumor activity against human MEXF 276L cells; type: functional, cell-based; details: MEXF276L; how it was run: as §1
[21] = Antitumor activity against human MEXF 394NL cells; type: functional, cell-based; how it was run: as §1
[22] = Antitumor activity against human MEXF 462NL cells; type: functional, cell-based; how it was run: as §1
[23] = Antitumor activity against human MEXF 514L cells; type: functional, cell-based; how it was run: as §1
[24] = Antitumor activity against human MEXF 520L cells; type: functional, cell-based; how it was run: as §1
[25] = Antitumor activity against human OVXF 899L cells; type: functional, cell-based; how it was run: as §1
[26] = system: OVCAR-3; experiment: Antitumor activity against human OVCAR-3 cells; type: functional, cell-based; how it was run: as §1
[27] = Antitumor activity against human PAXF 165L cells; type: functional, cell-based; how it was run: as §1
[28] = Antitumor activity against human PAXF PANC1 cells; type: functional, cell-based; details: PANC-1; how it was run: as §1
[29] = system: CWR22R; experiment: Antitumor activity against human PRXF 22RV1 cells; type: functional, cell-based; how it was run: as §1
[30] = system: DU-145; experiment: Antitumor activity against human PRXF DU145 cells; type: functional, cell-based; how it was run: as §1
[31] = Antitumor activity against human PRXF LNCAP cells; type: functional, cell-based; how it was run: as §1
[32] = Antitumor activity against human PXF 1752L cells; type: functional, cell-based; how it was run: as §1
[33] = Antitumor activity against human RXF 1781L cells; type: functional, cell-based; how it was run: as §1
[34] = Antitumor activity against human RXF 393NL cells; type: functional, cell-based; how it was run: as §1
[35] = Antitumor activity against human RXF 486L cells; type: functional, cell-based; how it was run: as §1
[36] = Antitumor activity against human RXF 944L cells; type: functional, cell-based; how it was run: as §1
[37] = system: UO-31; experiment: Antitumor activity against human RXF UO31 cells; type: functional, cell-based; how it was run: as §1
[38] = Antitumor activity against human […] 1138L cells; type: functional, cell-based; how it was run: as §1
[39] = system: DU-145; experiment: Degradation of ErbB2 in human DU145 cell lysate by Western blot; type: functional, cell-based
How it was run: (§2)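 DU145 prostate cancer cells were exposed to 1 or 10 µM, with time points including 48 and 96 h. Cell lysates were probed by Western blot for ErbB2, cRaf1, Hsp90 and Hsp70.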

[40] = system: DU-145; experiment: Degradation of cRaf1 in human DU145 cell lysate by Western blot; type: functional, cell-based; how it was run: as §2
[41] = system: DU-145; experiment: Antitumor activity against human DU145 tumor xenografted mouse at 10 mg/kg, ip measured on day 31; type: functional; details: route intraperitoneal
[42] = system: DU-145; experiment: Antitumor activity against human DU145 tumor xenografted mouse assessed delay for tumor doubling time at 10 mg/kg, ip; type: functional; details: route intraperitoneal
[43] = system: DU-145; experiment: Antitumor activity against human DU145 tumor xenografted mouse assessed delay for tumor quadrupling time at 10 mg/kg, ip; type: functional; details: route intraperitoneal
[44] = system: Mus musculus; experiment: Toxicity in human DU145 cells xenografted mouse assessed as loss of body weight at 10 mg/kg, ip on day 3; type: organism-based, DU-145; parameters: dose 10 mg/kg, route intraperitoneal; details: in vivo
[45] = Antitumor activity against human PRXF PC3M cells; type: functional, cell-based; details: PC-3M; how it was run: as §1

Structure (SMILES): CO[C@H]1[C@@H](OC)C[C@H](C)[C@@H](OC)C2=CC(=O)C=C(NC(=O)/C(C)=C/C=C\[C@H](C)[C@@H](OC(N)=O)/C(C)=C/[C@@H]1C)C2=O [MACBECIN]
- IC50 [1]: 2000 nM
- IC50 [2]: < 0.01 µg/mL
- IC70 [2]: < 0.01 µg/mL
- IC90 [2]: 37.3 µg/mL (≈ 66.7 µM)
- IC50 [3]: 1.6 µg/mL (≈ 2.87 µM)
- IC70 [3]: 4.56 µg/mL (≈ 8.16 µM)
- IC90 [3]: 35.9 µg/mL (≈ 64.3 µM)
- IC50 [4]: < 0.01 µg/mL
- IC70 [4]: 0.857 µg/mL (≈ 1.53 µM)
- IC90 [4]: 27.8 µg/mL (≈ 49.8 µM)
- IC50 [5]: 0.527 µg/mL (≈ 0.943 µM)
- IC70 [5]: 1.97 µg/mL (≈ 3.52 µM)
- IC90 [5]: 7.63 µg/mL (≈ 13.7 µM)
- IC50 [6]: 0.923 µg/mL (≈ 1.65 µM)
- IC70 [6]: 6.06 µg/mL (≈ 10.8 µM)
- IC90 [6]: 51.8 µg/mL (≈ 92.7 µM)
- IC50 [7]: < 0.01 µg/mL
- IC70 [7]: 0.292 µg/mL (≈ 0.523 µM)
- IC90 [7]: 7.2 µg/mL (≈ 12.9 µM)
- IC50 [8]: < 0.01 µg/mL
- IC70 [8]: < 0.01 µg/mL
- IC90 [8]: 7.36 µg/mL (≈ 13.2 µM)
- IC50 [9]: 3.73 µg/mL (≈ 6.67 µM)
- IC70 [9]: 25.1 µg/mL (≈ 45 µM)
- IC90 [9]: 93.6 µg/mL (≈ 168 µM)
- IC50 [10]: 1.61 µg/mL (≈ 2.89 µM)
- IC70 [10]: 4.22 µg/mL (≈ 7.55 µM)
- IC90 [10]: 11 µg/mL (≈ 19.7 µM)
- IC50 [11]: 1.56 µg/mL (≈ 2.79 µM)
- IC70 [11]: 9.15 µg/mL (≈ 16.4 µM)
- IC90 [11]: > 100 µg/mL
- IC50 [12]: 0.048 µg/mL (≈ 0.0859 µM)
- IC70 [12]: 1 µg/mL (≈ 1.79 µM)
- IC90 [12]: 60 µg/mL (≈ 107 µM)
- IC50 [13]: 27.7 µg/mL (≈ 49.6 µM)
- IC70 [13]: 59 µg/mL (≈ 106 µM)
- IC90 [13]: 125 µg/mL (≈ 224 µM)
- IC50 [14]: 6.45 µg/mL (≈ 11.5 µM)
- IC70 [14]: 41.2 µg/mL (≈ 73.8 µM)
- IC90 [14]: 242 µg/mL (≈ 434 µM)
- IC50 [15]: 8.19 µg/mL (≈ 14.7 µM)
- IC70 [15]: 25.6 µg/mL (≈ 45.9 µM)
- IC90 [15]: 73 µg/mL (≈ 131 µM)
- IC50 [16]: 0.005 µg/mL (≈ 0.00895 µM)
- IC70 [16]: 30.6 µg/mL (≈ 54.8 µM)
- IC90 [16]: 114 µg/mL (≈ 204 µM)
- IC50 [17]: 2.11 µg/mL (≈ 3.78 µM)
- IC70 [17]: 7.33 µg/mL (≈ 13.1 µM)
- IC90 [17]: 61.6 µg/mL (≈ 110 µM)
- IC50 [18]: < 0.01 µg/mL
- IC70 [18]: < 0.01 µg/mL
- IC90 [18]: < 100 µg/mL
- IC50 [19]: 0.158 µg/mL (≈ 0.283 µM)
- IC70 [19]: 3.32 µg/mL (≈ 5.95 µM)
- IC90 [19]: 79.4 µg/mL (≈ 142 µM)
- IC50 [20]: 13.9 µg/mL (≈ 24.9 µM)
- IC70 [20]: 51.8 µg/mL (≈ 92.7 µM)
- IC90 [20]: 193 µg/mL (≈ 346 µM)
- IC50 [21]: < 0.01 µg/mL
- IC70 [21]: < 0.01 µg/mL
- IC90 [21]: 31.6 µg/mL (≈ 56.6 µM)
- IC50 [22]: 0.456 µg/mL (≈ 0.816 µM)
- IC70 [22]: 1.97 µg/mL (≈ 3.52 µM)
- IC90 [22]: 41.2 µg/mL (≈ 73.8 µM)
- IC50 [23]: 7.8 µg/mL (≈ 14 µM)
- IC70 [23]: 25.7 µg/mL (≈ 46 µM)
- IC90 [23]: 83.8 µg/mL (≈ 150 µM)
- IC50 [24]: 9.34 µg/mL (≈ 16.7 µM)
- IC70 [24]: 26.4 µg/mL (≈ 47.3 µM)
- IC90 [24]: 73.6 µg/mL (≈ 132 µM)
- IC50 [25]: 16.2 µg/mL (≈ 29 µM)
- IC70 [25]: 47.2 µg/mL (≈ 84.6 µM)
- IC90 [25]: 138 µg/mL (≈ 247 µM)
- IC50 [26]: 1.24 µg/mL (≈ 2.22 µM)
- IC70 [26]: 3.62 µg/mL (≈ 6.47 µM)
- IC90 [26]: 10.6 µg/mL (≈ 18.9 µM)
- IC50 [27]: 4.16 µg/mL (≈ 7.44 µM)
- IC70 [27]: 19.3 µg/mL (≈ 34.6 µM)
- IC90 [27]: > 100 µg/mL
- IC50 [28]: 0.577 µg/mL (≈ 1.03 µM)
- IC70 [28]: 3.59 µg/mL (≈ 6.43 µM)
- IC90 [28]: 139 µg/mL (≈ 249 µM)
- IC50 [29]: 0.189 µg/mL (≈ 0.338 µM)
- IC70 [29]: 1.86 µg/mL (≈ 3.33 µM)
- IC90 [29]: 31.6 µg/mL (≈ 56.6 µM)
- IC50 [30]: < 0.01 µg/mL
- IC70 [30]: < 0.01 µg/mL
- IC90 [30]: 2.37 µg/mL (≈ 4.24 µM)
- IC50 [31]: 0.008 µg/mL (≈ 0.0143 µM)
- IC70 [31]: 14.2 µg/mL (≈ 25.5 µM)
- IC90 [31]: > 100 µg/mL
- IC50 [32]: 16.6 µg/mL (≈ 29.7 µM)
- IC70 [32]: 41.7 µg/mL (≈ 74.6 µM)
- IC90 [32]: 105 µg/mL (≈ 187 µM)
- IC50 [33]: 4.33 µg/mL (≈ 7.75 µM)
- IC70 [33]: 25.9 µg/mL (≈ 46.4 µM)
- IC90 [33]: 127 µg/mL (≈ 227 µM)
- IC50 [34]: 0.297 µg/mL (≈ 0.532 µM)
- IC70 [34]: 5.18 µg/mL (≈ 9.27 µM)
- IC90 [34]: 57.8 µg/mL (≈ 103 µM)
- IC50 [35]: 6.72 µg/mL (≈ 12 µM)
- IC70 [35]: 20.5 µg/mL (≈ 36.8 µM)
- IC90 [35]: 86.6 µg/mL (≈ 155 µM)
- IC90 [36]: 10 µg/mL (≈ 17.9 µM)
- IC50 [37]: 2.4 µg/mL (≈ 4.3 µM)
- IC70 [37]: 4.99 µg/mL (≈ 8.94 µM)
- IC90 [37]: 100 µg/mL (≈ 179 µM)
- IC50 [38]: 3.35 µg/mL (≈ 5.99 µM)
- IC70 [38]: 11.1 µg/mL (≈ 19.9 µM)
- IC90 [38]: 90.1 µg/mL (≈ 161 µM)
- Activity [39]: Dose-dependent effect
- Activity [40]: Dose-dependent effect
- T/C [41]: 32.2%
- Time [42]: 2.3 days
- Time [43]: 20.4 days
- Activity [44]: 5.3%
- IC50 [45]: 0.009 µg/mL (≈ 0.0161 µM)
- IC70 [45]: 1.41 µg/mL (≈ 2.53 µM)
- IC90 [45]: 19.9 µg/mL (≈ 35.7 µM)
